Results on 17 compounds are retold here after ChEMBL document CHEMBL3272006, “Synthesis of some 1, 8- and 2, 8-disubstituted derivatives of adenosine cyclic 3', 5'-phosphate and their interaction with some enzymes of cAMP metabolism” (J Med Chem, 1976).

The species entered for experiment [1] is Bos taurus. The experiment can be described thus: Ratio of Ka for cAMP to Ka for compound for bovine brain protein kinase in presence of 0.5 nmol [32P]ATP-gamma by liquid scintillation spectrometer.
Experiment [2] in a line: Inhibition of rabbit lung PDE assessed as inhibition 8-[3H]-cAMP substrate hydrolysis. Also on record: species or system Oryctolagus cuniculus. The following applies: read-out: I50. In outline: (§1)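 Beef heart or rabbit lung enzyme; 0.5 ml with 25 µmol Tris HCl pH 7.5, 5 µmol MgCl2, 20–200 µg protein, 80 pmol 8-[3H]cAMP, varying inhibitor levels. Times set by pilot runs. Heat stop, snake venom 5'-nucleotidase converts product to nucleoside, unreacted cyclic nucleotide bound to Dowex-1, nucleoside radioactivity counted. Nucleotidase interference checked with [14C]-5'-AMP.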

A short description of experiment [3]: Inhibition of bovine heart PDE assessed as inhibition 8-[3H]-cAMP substrate hydrolysis. The settings on record: read-out: I50. Also on record: species or system Bos taurus. The method in brief: as §1
The species named for experiment [4] is Oryctolagus cuniculus. Put plainly: Activity of rabbit kidney PDE assessed as enzyme-mediated compound hydrolysis after 10 to 60 mins by colorimetric assay relative to cAMP. The format is tissue-based. The method in brief:
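Rabbit kidney enzyme; 0.60 ml mix with 3.0 µmol cyclic nucleotide (5 mM), 3.0 µmol Tris HCl pH 7.5, 6 µmol MgCl2, 0.1–0.3 mg protein. Incubated usually 10–60 min, stopped by heating, bacterial alkaline phosphatase added, released phosphate read colorimetrically. Rate expressed relative to cAMP hydrolysis (nmol 5'-AMP per min).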

On to `Cn1cnc2c(nc(SCc3ccccc3)n2[C@@H]2O[C@@H]3COP(=O)(O)O[C@H]3[C@H]2O)c1=N`, for which, in experiment [1], the Ratio was 1.3. The IC50 in experiment [2] was found to be 61 µM; in experiment [3], 67 µM.

As for `Cn1cnc2c(ncn2[C@@H]2O[C@@H]3COP(=O)(O)O[C@H]3[C@H]2O)c1=N`, in experiment [1], the Ratio turned out to be 0.012. Also, the IC50 in experiment [2] stood at 65 µM; in experiment [3], 80 µM. Moreover, the fold change (FC) in experiment [4] was determined as 0.16.

`[N-]=[N+]=Nc1nc2c(N)ncnc2n1[C@@H]1O[C@@H]2COP(=O)(O)O[C@H]2[C@H]1O`: in experiment [1], the Ratio came out at 0.68. Besides, the results for the IC50 in experiment [2] and in experiment [3] were 80 µM and 43 µM, respectively. The fold change (FC) in experiment [4] is < 0.05.

With `Nc1ncnc2c1nc(Sc1ccc(Cl)cc1)n2[C@@H]1O[C@@H]2COP(=O)(O)O[C@H]2[C@H]1O`, in experiment [1], the Ratio worked out at 18. In addition, the IC50 in experiment [2] turned out to be 200 µM. The fold change (FC) in experiment [4] is < 0.05.

As for `Cc1nc(N)c2nc(Sc3ccc(Cl)cc3)n([C@@H]3O[C@@H]4COP(=O)(O)O[C@H]4[C@H]3O)c2n1`, in experiment [1], the Ratio stood at 2.3. Further, the IC50 in experiment [2] amounted to 33 µM; in experiment [3], 5 µM. Further, the fold change (FC) in experiment [4] turned out to be 0.05.

Take `Cc1nc(N)c2ncn([C@@H]3O[C@@H]4COP(=O)(O)O[C@H]4[C@H]3O)c2n1`: the Ratio in experiment [1] is 0.16. Moreover, the IC50 is 1.6 µM in experiment [2] and 1.1 µM in experiment [3]. Moreover, in experiment [4], the fold change (FC) came out at 0.83.

Turning to `Nc1ncnc2c1nc(SCc1ccccc1)n2[C@@H]1O[C@@H]2COP(=O)(O)O[C@H]2[C@H]1O`, in experiment [1], the Ratio came to 2.1. Further, the IC50 was found to be 53 µM in experiment [2] and 17 µM in experiment [3]. Also, in experiment [4], the fold change (FC) is < 0.05.

For `CCCCc1nc(N)c2ncn([C@@H]3O[C@@H]4COP(=O)(O)O[C@H]4[C@H]3O)c2n1`, in experiment [1], the Ratio is 0.46. Also, the IC50 in experiment [2] stood at 3 µM; in experiment [3] it was 10 µM. The fold change (FC) in experiment [4] stood at 0.64.

For the compound `Cc1nc(N)c2nc(N=[N+]=[N-])n([C@@H]3O[C@@H]4COP(=O)(O)O[C@H]4[C@H]3O)c2n1`, the Ratio in experiment [1] turned out to be 0.45. Moreover, the IC50 worked out at 67 µM in experiment [2] and 50 µM in experiment [3]. For the same compound, in experiment [4], the fold change (FC) was 0.16.

With `CCCCc1nc(N)c2nc(SCc3ccccc3)n([C@@H]3O[C@@H]4COP(=O)(O)O[C@H]4[C@H]3O)c2n1`, the Ratio in experiment [1] is 1.1. Besides, the IC50 was 9.5 µM in experiment [2] and 7.1 µM in experiment [3]. The fold change (FC) in experiment [4] was < 0.05.

For `Cc1nc(N)c2nc(Br)n([C@@H]3O[C@@H]4COP(=O)(O)O[C@H]4[C@H]3O)c2n1`, the Ratio in experiment [1] was determined as 3.4. For the same compound, the IC50 in experiment [2] was 25 µM; in experiment [3] it was 30 µM. Also, the fold change (FC) in experiment [4] worked out at 0.15.

Turning to `CCCCc1nc(N)c2nc(Sc3ccc(Cl)cc3)n([C@@H]3O[C@@H]4COP(=O)(O)O[C@H]4[C@H]3O)c2n1`, in experiment [1], the Ratio was determined as 2.2. The IC50 in experiment [2] was found to be 11 µM; in experiment [3], 5 µM. Besides, the fold change (FC) in experiment [4] was < 0.05.

Take `Nc1ncnc2c1nc(Br)n2[C@@H]1O[C@@H]2COP(=O)(O)O[C@H]2[C@H]1O`: the Ratio in experiment [1] stood at 2.9. Also, the IC50 in experiment [2] came to 40 µM. Further, in experiment [4], the fold change (FC) was < 0.05.

For the compound `Nc1c2ncn([C@@H]3O[C@@H]4COP(=O)(O)O[C@H]4[C@H]3O)c2nc[n+]1[O-]`, the Ratio in experiment [1] is 0.45. Moreover, the results for the IC50 in experiment [2] and in experiment [3] were 35 µM and 50 µM, respectively. In experiment [4], the fold change (FC) amounted to 0.33.

Turning to `Cc1nc(N)c2nc(SCc3ccccc3)n([C@@H]3O[C@@H]4COP(=O)(O)O[C@H]4[C@H]3O)c2n1`, the Ratio in experiment [1] is 0.95. For the same compound, the IC50 in experiment [2] is 9.5 µM; in experiment [3], 4.3 µM. Also, the fold change (FC) in experiment [4] stood at 0.05.

Regarding `CCCCc1nc(N)c2nc(Br)n([C@@H]3O[C@@H]4COP(=O)(O)O[C@H]4[C@H]3O)c2n1`, the Ratio in experiment [1] worked out at 0.66. For the same compound, the IC50 in experiment [2] was 17 µM; in experiment [3], 11 µM. In experiment [4], the fold change (FC) is < 0.05.

For the compound `Nc1c2nc(Br)n([C@@H]3O[C@@H]4COP(=O)(O)O[C@H]4[C@H]3O)c2nc[n+]1[O-]`, the Ratio in experiment [1] was determined as 0.15. Further, the IC50 is 400 µM in experiment [2] and 59 µM in experiment [3]. Besides, the fold change (FC) in experiment [4] was < 0.05.
